Published values gathered from unrelated publications.
Cell line: MCF7
Read-out: cell growth or viability

| Structure (SMILES) | assay | conditions | IC50 |
| --- | --- | --- | --- |
| O=C(O)c1c[nH]c2ccc(Oc3ccccc3)cc2c1=O | MTT |  | ≥ 200 µM |
| Nc1ccn([C@@H]2O[C@H](CO)[C@@H](O)C2(F)F)c(=O)n1 | MTT | 24 h | 2.75 µg/mL |
| O=S(=O)([O-])c1ccc(O)c(C=NNC(=S)Nc2cccc3ccccc23)c1.[Na+] | MTT | 48 h | > 800 µg/mL |
| C#Cc1cccc(Nc2ncnc3cc(OCCOC)c(OCCOC)cc23)c1 | MTT | 48 h | > 20 µM |
| Cc1cccc(N=C2C(=O)Nc3ccccc32)c1 | MTT | 48 h | 73.4 µM |
| c1ccc(Cn2nc(-c3nc(-c4ccccc4)n[nH]3)c3ccccc32)cc1 |  | 48 h | 97.4 µM |
| CN(C)c1cccc(Nc2nc(-c3ccncc3)nc3c2CNCC3)c1 | MTT |  | 46.4 µM |
| C#Cc1cccc(Nc2ncnc3cc(OCCOC)c(OCCOC)cc23)c1 | LDH | 48 h | 1.05 µM |
| O=[N+]([O-])c1cc(Br)c(O)c(C=NNc2ccc(Br)cc2)c1 | MTT | 24 h | 9.23 µM |
| COc1ccc(NC(=S)N/N=C/c2cccc3cc4ccccc4nc23)cc1 | MTT | 48 h | > 50 µM |
| COc1cc(N=C2C(=O)N(Cc3ccccc3)c3ccccc32)cc(OC)c1 | MTT | 48 h | 0.56 µM |
| COc1cccc2c1C(=O)c1c(O)c3c(c(O)c1C2=O)C[C@@](O)(C(=O)CO)C[C@@H]3O[C@H]1C[C@H](N)[C@H](O)[C@H](C)O1 | MTT | 24 h | 1.09 µM |
| CCOC(=O)c1c(C)nc2ccc(-c3ccc(F)cc3F)cc2c1O | MTT | 48 h | 27 µM |
| C#CCn1c(C2CC(c3ccc(F)cc3)=NN2C(C)=O)nc2ccccc21 (stereo not shown) | LDH | 48 h | 2.97 µM |
| CCOC(=O)C(=CNc1ccc(Oc2ccccc2)cc1)C(=O)OCC | MTT | 48 h | 115 µM |
| C[C@H]1[C@H](C)CC[C@]2(C(=O)O)CC[C@]3(C)C(=CC[C@@H]4[C@@]5(C)CC[C@H](O)C(C)(C)[C@@H]5CC[C@]43C)[C@H]12 | thymidine uptake | 24 h | 25.7 µM |
| C[C@H]1[C@H](C)CC[C@]2(C)CC[C@]3(C)C(=CC(=O)[C@@H]4[C@@]5(C)CC[C@@H](O)[C@](C)(C(=O)NCc6cn(-c7ccc(Br)cc7)nn6)[C@@H]5CC[C@]43C)[C@H]12 | MTT | 24 h | 75.1 µM |
| O=C1CS/C(=N\c2cc(C(F)(F)F)ccc2-c2nnc(N3C(=O)CS/C3=N\c3ccc(-c4ccccc4)cc3)s2)N1c1ccc(-c2ccccc2)cc1 | MTT |  | 90.1 µM |
| O=C1Nc2ccccc2C1=Nc1cccc(Cl)c1 | MTT | 48 h | > 100 µM |
| Fc1ccc2c(-c3nnc(Cc4ccccc4)s3)nn(Cc3ccc(Cl)cc3Cl)c2c1 |  | 48 h | 89.3 µM |
| NNc1nc2c(Cl)cc(Cl)cc2c(=O)n1-c1ccc(F)cc1 | MTT | 48 h | > 200 µM |
| CC(C)c1cccc(C(C)C)c1N=C1C(=O)N(Cc2ccc(Br)cc2)c2ccccc21 | MTT | 48 h | 52.6 µM |
| NNc1nc2c(Cl)cc(Cl)cc2c(=O)n1-c1ccccc1 | MTT | 48 h | > 200 µM |
| C/C(=N\NC(=O)/N=C(\C)c1c(O)c2ccccc2oc1=O)c1c(O)c2ccccc2oc1=O | MTT | 48 h | 12.6 µM |
| O=C1CS/C(=N\c2cc(C(F)(F)F)ccc2-c2nnc(N3C(=O)CS/C3=N\c3cccc(Cl)c3)s2)N1c1cccc(Cl)c1 | MTT |  | 49.2 µM |
| O=C1/C(=C/c2ccc3ccccc3c2O)NC(=S)N1c1ccccc1 | MTT |  | 8.1 µg/mL |
| NS(=O)(=O)c1ccc(-n2nc(C(=O)NN=Cc3ccccc3O)cc2-c2ccccc2)cc1 | fluorescence | 48 h | 18 µM |
| COc1ccc2c(-c3ncc(-c4ccccc4)o3)nn(Cc3ccccc3)c2c1 |  | 48 h | 88 µM |

| Structure (SMILES) | assay | conditions | IC50 |
| --- | --- | --- | --- |
| O=C(C=Cc1ccc(OCCCOc2ccc(C=CC(=O)c3cccs3)cc2)cc1)c1cccs1 | MTT | 48 h | 30.1 µM |
| NS(=O)(=O)c1ccc(-n2nc(C(=O)NN=Cc3cccnc3)cc2-c2ccccc2)cc1 | fluorescence | 48 h | 34.1 µM |
| COc1ccc(N(Cc2csc(-c3ccccc3)n2)C(=O)CCCCCC(=O)NO)cc1 | MTT | 72 h | 3.12 µM |
| C(=N\Nc1cc(N/N=C/c2ccc3ccccc3n2)ncn1)/c1ccc2ccccc2n1 | MTT | 48 h | 34.3 µM |
| O=[N+]([O-])c1cc(I)c(O)c(C=NNc2ccccc2)c1 | MTT | 24 h | 7.76 µM |
| COc1cc(C2C3=C(Nc4nc(SC)[nH]c(=O)c42)c2ccccc2C3=O)ccc1O (stereo not shown) | MTT | 72 h | > 1000 µM |
| Fc1ccc2c(-c3nnc(Cc4ccccc4)[nH]3)nn(Cc3ccc(Cl)cc3Cl)c2c1 |  | 48 h | 192 µM |
| CCc1ccc(N=C2C(=O)N(Cc3ccccc3)c3ccccc32)cc1 | MTT | 48 h | 10.5 µM |
| COc1ccc(-n2cc(CNC(=O)[C@@]3(C)[C@H](O)CC[C@@]4(C)[C@H]3CC[C@]3(C)[C@@H]4C(=O)C=C4[C@@H]5[C@@H](C)[C@H](C)CC[C@]5(C)CC[C@]43C)nn2)cc1 | MTT | 24 h | 79 µM |
| CC1CCC(C(C)C)C(OC2=C(Cl)C(=O)c3ccccc3C2=O)C1 (stereo not shown) | MTT | 24 h | 21.9 µg/mL |
| O=C1Nc2ccccc2/C1=N/N=C/c1cccc([N+](=O)[O-])c1 | MTT | 48 h | 22.8 µg/mL |
| O=C1CS/C(=N\c2ccc(F)cc2O)N1c1nnc(-c2ccc(C(F)(F)F)cc2/N=C2\SCC(=O)N2c2ccc(F)cc2O)s1 | MTT |  | 18.1 µM |
| CCOC(=O)c1c(C)nc2ccc(-c3cccc(F)c3)cc2c1O | MTT | 48 h | 10.5 µM |
| O=C1Nc2ccccc2C1=Nc1ccccc1I | MTT | 48 h | 42.6 µM |
| C/C(=N\N=C(/C)c1c(O)c2ccccc2oc1=O)c1c(O)c2ccccc2oc1=O | MTT | 48 h | 33.6 µM |
| O=C(C=Cc1cccs1)c1ccc(OCCCOc2ccc(C(=O)C=Cc3cccs3)cc2)cc1 | MTT | 48 h | 4.05 µM |
| NNc1nc2ccc(Br)cc2c(=O)n1-c1ccc(Cl)cc1 | MTT | 48 h | 12.8 µM |
| CNC(=S)N/N=C/c1cccc2cc3ccccc3nc12 | MTT | 48 h | 18.8 µM |
| O=C1CS/C(=N\c2cc(C(F)(F)F)ccc2-c2nnc(N3C(=O)CS/C3=N\c3ccc(Cl)cc3)s2)N1c1ccc(Cl)cc1 | MTT |  | 52.5 µM |
| COc1cc(C=NNC(=O)c2cc(-c3ccccc3)n(-c3ccc(S(N)(=O)=O)cc3)n2)cc(OC)c1OC | fluorescence | 48 h | 21.6 µM |
| O=C(CCc1ccc(Cl)cc1)N1C(=O)C(=Nc2ccc(Cl)cc2Br)c2ccccc21 | MTT | 48 h | 34.1 µM |
| C/C(=N\CCNCC/N=C(\C)c1c(O)c2ccccc2oc1=O)c1c(O)c2ccccc2oc1=O | MTT | 48 h | 11 µM |
| COc1cccc2c1C(=O)c1c(O)c3c(c(O)c1C2=O)C[C@@](O)(C(=O)CO)C[C@@H]3O[C@H]1C[C@H](N)[C@H](O)[C@H](C)O1 |  | 96 h | 0.146 µM |
| c1ccc(-c2noc(-c3nn(Cc4ccncc4)c4ccccc34)n2)cc1 |  | 48 h | 18.7 µM |
| COc1cc(C=O)ccc1OC1=C(Cl)C(=O)c2ccccc2C1=O | MTT | 24 h | 41.5 µg/mL |
| CCC(C(=O)N1C(=O)C(=Nc2ccc(Cl)cc2Br)c2ccccc21)c1ccccc1 (stereo not shown) | MTT | 48 h | 34.2 µM |
| CC(=O)O[C@@H]1[C@@H](OC(C)=O)[C@H](OC(C)=O)CO[C@H]1n1cc(Cn2c(C(=O)/C=C/c3ccc(F)cc3)nc3ccccc32)nn1 | LDH | 48 h | 2.98 µM |
